Results published in ChEMBL document CHEMBL1143938, “Synthesis and antiviral activities of novel chiral cyanoacrylate derivatives with (E) configuration” (2008).
Active and inactive are the calls of the source. The calls are words filed in the database; no cut-off is given here.

Key:
[1] = tested on: Tobacco mosaic virus; experiment: Antiviral activity against TMV-infected tobacco leaves assessed as protection against viral infection at 500 mg/L; type: functional
[2] = tested on: Nicotiana tabacum; experiment: Effect on accumulation of PR1a mRNA in tobacco leaf on day 2; type: functional, organism-based
Summary of the method: (§1)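 Leaf RNA came from water-, TMV- and treated-plus-TMV tobacco. PR-1a and PR-5 were amplified by semi-quantitative PCR (annealing 58 °C; 1.5% agarose, ethidium bromide) and by real-time PCR. Real-time values were taken relative to β-actin by ΔΔCT, n = 4, in triplicate.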

[3] = tested on: Nicotiana tabacum; experiment: Effect on accumulation of PR1a mRNA in tobacco leaf upto […] after 1 day; type: functional, organism-based; summary of the method: as §1
[4] = tested on: Nicotiana tabacum; experiment: Stimulation of L-phenylalanine ammonia-lyase level in Nicotiana tabacum assessed as per mg of protein after 7 days; type: functional
Summary of the method: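 TMV-inoculated Nicotiana tabacum treated at 500 ppm and sampled at 1, 3, 5 and 7 days. Water and TMV-only treatments served as controls. Leaves were homogenized on ice in 5 mM 2-mercaptoethanol-boric acid buffer (pH 8.8) and centrifuged, and enzyme activity was read in the supernatant. PAL was expressed per mg protein. Means of n = 3, with one-way ANOVA and LSD.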

[5] = tested on: Tobacco mosaic virus; experiment: Antiviral activity against TMV-infected tobacco leaves assessed as viral inactivation at 500 mg/L; type: functional
[6] = tested on: Tobacco mosaic virus; experiment: Antiviral activity against TMV-infected tobacco leaves assessed as curative effect against viral disease at 500 mg/L; type: functional
[7] = tested on: Nicotiana tabacum; experiment: Stimulation of leaf size in Nicotiana tabacum relative to water treated control; type: functional, organism-based
[8] = tested on: Nicotiana tabacum; experiment: Effect on accumulation of PR5 mRNA in tobacco leaf upto […] after 1 day; type: functional, organism-based; summary of the method: as §1
[9] = tested on: Nicotiana tabacum; experiment: Effect on accumulation of PR5 mRNA in tobacco leaf after 12 hrs; type: functional, organism-based; summary of the method: as §1
[10] = tested on: Nicotiana tabacum; experiment: Stimulation of peroxidase activity in Nicotiana tabacum after 5 days

| Compound | Activity [1] [%] | Activity [2] | Activity [3] | Activity [4] [EU/mg] | Activity [5] [%] | Activity [6] [%] | Activity [7] | Activity [8] | Activity [9] | Activity [10] |
| --- | --- | --- | --- | --- | --- | --- | --- | --- | --- | --- |
| CCOC(=O)/C(C#N)=C(\NCc1ccccc1)N[C@H](C)c1ccc(F)cc1 | 65.7 | Active | Active | 5.88 | 49.5 | 64 | Active | Active | Active | Active |
| CNCC(=O)N[C@@H](CO)C(=O)N[C@H]1C(O)[C@@H](O)[C@H](n2ccc(N)nc2=O)O[C@@H]1C(N)=O (single isomer, unassigned) [NINGNANMYCIN] | 100 |  |  |  | 50 | 57.8 |  |  |  |  |
